Converted amounts (≈) assume the structure as drawn. “And” between values parts separate entries of the source, which are not always exact repeats. Equal values may be shown once. Read-outs that look alike come from different tables or passages of the source.
Key:
Desorption isotherms = type: physicochemical
[1] = Desorption kinetics of bisphenols from bisphenol-attached PVC microplastics; type: physicochemical
How it was run: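 Bisphenol-loaded PVC from the adsorption step was placed in water or simulated intestinal fluid (NaCl 0.12 M, Na2CO3 0.02 M, sodium taurocholate 15.5 mM) in sealed 1 L glass bottles. Bottles were agitated rotationally at 200 rpm in an oil bath. Bisphenol was measured in filtered supernatant at intervals from 0 to 75 h. Run in triplicate.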

[2] = Adsorption of bisphenols onto PVC microplastics; type: physicochemical; details: 1.5 g PVC microplastics in 1 L, 48 h, room temperature
How it was run: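 Each bisphenol was dissolved in ethanol, then diluted in a 1 L glass bottle to initial concentrations of 0 to 1.0 mg L-1. PVC microplastics were added, and bottles were shaken at 200 rpm until adsorption equilibrium. Supernatants were filtered through a glass microfiber filter before bisphenol quantification. Run in triplicate.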

[3] = tested on: human breast adenocarcinoma cells, MCF-7; assay: cells; type: cell-based; details: for Cytotoxicity (proliferation reduction), MCF-7: high concentration (2 mg L^−1)
[4] = water, ref Wu et al.^3; cited from earlier work
[5] = tested on: grass carp hepatocyte cell line, L8824; assay: cells; type: cell-based; details: for Cytotoxicity (proliferation reduction), L8824: high concentration (2 mg L^−1)
[6] = Physicochemical properties of the five bisphenols; details: calculated from log Kow and pKa
[7] = type: physicochemical; details: high concentration (2 mg L^−1)
[8] = Homo sapiens, MCF7, 72 h, read-out: IC50 to MCF-7, 72 h exposure, 311 K, MTT
[9] = calculated for concentration desorbed in warm-I
[10] = calculated for concentration desorbed in water
[11] = read-out: IC50 to MCF-7, 72 h exposure, 311 K, MTT
[12] = Hepatocyte, 72 h, read-out: IC50 to L8824, 72 h exposure, 291 K, MTT
[13] = read-out: IC50 to L8824, 72 h exposure, 291 K, MTT

SMILES	kFd, Freundlich constant for desorption (Desorption isotherms; warm-I (Table 2))	n, surface heterogeneity constant (desorption) (Desorption isotherms; warm-I (Table 2))	kFd, Freundlich constant for desorption (Desorption isotherms; water (Table 2))	Fslow, slow fraction ([1]; cold-I, pH 7.5, 291 K)	krap, rapid desorption rate constant ([1]; cold-I, pH 7.5, 291 K)	kslow, slow desorption rate constant ([1]; cold-I, pH 7.5, 291 K)	kvs, very slow desorption rate constant ([1]; cold-I, pH 7.5, 291 K)	Fslow, slow fraction ([1]; warm-I, pH 6.5, 311 K)	Fvs, very slow fraction ([1]; warm-I, pH 6.5, 311 K)	krap, rapid desorption rate constant ([1]; warm-I, pH 6.5, 311 K)	kslow, slow desorption rate constant ([1]; warm-I, pH 6.5, 311 K)	kvs, very slow desorption rate constant ([1]; warm-I, pH 6.5, 311 K)	Fslow, slow fraction ([1]; water, pH 7.0, 291 K)	Fvs, very slow fraction ([1]; water, pH 7.0, 291 K)	krap, rapid desorption rate constant ([1]; water, pH 7.0, 291 K)	kslow, slow desorption rate constant ([1]; water, pH 7.0, 291 K)	kvs, very slow desorption rate constant ([1]; water, pH 7.0, 291 K)	amount of bisphenol adsorbed on the PVC [2]	kFa, Freundlich constant for adsorption [4]	n, surface heterogeneity constant (adsorption) [4]	also measured
Oc1ccc(C(c2ccc(O)cc2)(C(F)(F)F)C(F)(F)F)cc1 [BPAF, bisphenol AF]	0.465 mg^−1/n·L^−1/n·g^−1	1.154	1.933 mg^−1/n·L^−1/n·g^−1	0.409±0.002	1.007±0.318 10^-2 h^-1	9.957±0.755 10^-4 h^-1	<0.01 10^-5 h^-1	0.315±0.007	<0.001	2.609±0.521 10^-2 h^-1	13.80±2.684 10^-4 h^-1	<0.01 10^-5 h^-1	0.272±0.010	0.068±0.002	0.794±0.230 10^-2 h^-1	5.983±0.498 10^-4 h^-1	6.314±0.606 10^-5 h^-1	0.24 mg/g	1.458 mg^−1/n·L^−1/n·g^−1	1.14	HI, hysteresis index (Desorption isotherms; warm-I): <0; HI, hysteresis index (Desorption isotherms; water): 0.326; n, surface heterogeneity constant (desorption) (Desorption isotherms; water (Table 2)): 1.155; Fvs, very slow fraction ([1]; cold-I, pH 7.5, 291 K): 0.003±0.001; IC50 [3, 8]: 2.65 ± 1.34 µg/mL; Cytotoxicity (proliferation reduction), MCF-7 [3, 9]: 36.87%; Cytotoxicity (proliferation reduction), MCF-7 [3, 10]: 24.19%; IC50 [3, 11]: 7.87 ± 3.98 µM; IC50 [5, 12]: 1.15 ± 0.18 µg/mL; Cytotoxicity (proliferation reduction), L8824 [5, 9]: 46.31%; Cytotoxicity (proliferation reduction), L8824 [5, 10]: 32.70%
CC(C)(c1ccc(O)cc1)c1ccc(O)cc1 [BPA, bisphenol A]	0.398 mg^−1/n·L^−1/n·g^−1	1.218	1.033 mg^−1/n·L^−1/n·g^−1	0.395±0.003	0.809±0.302 10^-2 h^-1	10.90±0.407 10^-4 h^-1	9.442±0.716 10^-5 h^-1	0.303±0.046	0.019±0.003	2.163±0.456 10^-2 h^-1	11.40±0.898 10^-4 h^-1	9.069±0.647 10^-5 h^-1	0.284±0.004	0.076±0.004	0.746±0.206 10^-2 h^-1	5.979±0.555 10^-4 h^-1	6.997±0.788 10^-5 h^-1	0.19 mg/g	0.801 mg^−1/n·L^−1/n·g^−1	1.21	HI, hysteresis index (Desorption isotherms; warm-I): <0; HI, hysteresis index (Desorption isotherms; water): 0.289; n, surface heterogeneity constant (desorption) (Desorption isotherms; water (Table 2)): 1.512; Fvs, very slow fraction ([1]; cold-I, pH 7.5, 291 K): 0.043±0.005; IC50 ([3]; Homo sapiens, MCF7, 72 h, read-out: IC50 to MCF-7): 36.9 µM and 8.42 µg/mL; Cytotoxicity (proliferation reduction), MCF-7 [3, 9]: 21.75%; Cytotoxicity (proliferation reduction), MCF-7 [3, 10]: 12.36%; log Dow [6]: 3.32; IC50 ([5]; Hepatocyte, 72 h, read-out: IC50 to L8824): 16.2 µM and 3.7 µg/mL; Cytotoxicity (proliferation reduction), L8824 [5, 9]: 29.75%; Cytotoxicity (proliferation reduction), L8824 [5, 10]: 20.08%
O=S(=O)(c1ccc(O)cc1)c1ccc(O)cc1 [BPS, bisphenol S]	0.341 mg^−1/n·L^−1/n·g^−1	1.207	0.602 mg^−1/n·L^−1/n·g^−1	0.383±0.001	0.587±0.228 10^-2 h^-1	7.612±0.336 10^-4 h^-1	12.03±0.685 10^-5 h^-1	0.325±0.005	<0.001	1.497±0.391 10^-2 h^-1	10.00±1.191 10^-4 h^-1	11.338±0.322 10^-5 h^-1	0.410±0.007	0.028±0.002	0.580±0.174 10^-2 h^-1	6.789±0.198 10^-4 h^-1	<0.01 10^-5 h^-1	0.15 mg/g	0.503 mg^−1/n·L^−1/n·g^−1	1.15	Fvs, very slow fraction ([1]; cold-I, pH 7.5, 291 K): 0.085±0.002; IC50 to MCF-7 ([3]; 72 h exposure, 311 K, MTT): 14.50 ± 1.95 µg/mL (≈ 57.9 µM); IC50 [3, 11]: 57.9 ± 7.76 µM; IC50 to L8824 ([5]; 72 h exposure, 291 K, MTT): 8.98 ± 1.51 µg/mL (≈ 35.9 µM); IC50 [5, 13]: 35.9 ± 6.01 µM
CCC(C)(c1ccc(O)cc1)c1ccc(O)cc1 [BPB, bisphenol B]	0.428 mg^−1/n·L^−1/n·g^−1	1.179	1.542 mg^−1/n·L^−1/n·g^−1	0.456±0.005	0.864±0.209 10^-2 h^-1	10.80±0.737 10^-4 h^-1	7.718±0.488 10^-5 h^-1	0.308±0.003	0.010±0.001	2.479±0.452 10^-2 h^-1	18.90±2.818 10^-4 h^-1	<0.01 10^-5 h^-1	0.293±0.006	0.046±0.002	0.777±0.285 10^-2 h^-1	6.751±0.274 10^-4 h^-1	6.992±0.534 10^-5 h^-1	0.23 mg/g	1.182 mg^−1/n·L^−1/n·g^−1	1.16	HI, hysteresis index (Desorption isotherms; warm-I): <0; HI, hysteresis index (Desorption isotherms; water): 0.304; n, surface heterogeneity constant (desorption) (Desorption isotherms; water (Table 2)): 1.237; Fvs, very slow fraction ([1]; cold-I, pH 7.5, 291 K): 0.059±0.001; IC50 [3, 8]: 21.6 µM and 5.25 µg/mL; Cytotoxicity (proliferation reduction), MCF-7 [3, 9]: 29.53%; Cytotoxicity (proliferation reduction), MCF-7 [3, 10]: 18.79%; IC50 [5, 12]: 2.34 ± 0.23 µg/mL; Cytotoxicity (proliferation reduction), L8824 [5, 9]: 36.95%; Cytotoxicity (proliferation reduction), L8824 [5, 10]: 26.25%; IC50 [5, 13]: 9.67 ± 0.92 µM
Oc1ccc(Cc2ccc(O)cc2)cc1 [BPF, bisphenol F]	0.388 mg^−1/n·L^−1/n·g^−1	1.186	0.720 mg^−1/n·L^−1/n·g^−1	0.335±0.002	0.662±0.241 10^-2 h^-1	6.906±0.579 10^-4 h^-1	2.367±0.112 10^-5 h^-1	0.308±0.003	0.005±0.001	1.744±0.373 10^-2 h^-1	9.877±1.415 10^-4 h^-1	5.778±0.325 10^-5 h^-1	0.371±0.004	0.051±0.002	0.619±0.179 10^-2 h^-1	6.659±0.441 10^-4 h^-1	<0.01 10^-5 h^-1	0.16 mg/g	0.575 mg^−1/n·L^−1/n·g^−1	1.13	HI, hysteresis index (Desorption isotherms; warm-I): <0; HI, hysteresis index (Desorption isotherms; water): 0.252; n, surface heterogeneity constant (desorption) (Desorption isotherms; water (Table 2)): 1.594; IC50 to MCF-7 ([3]; 72 h exposure, 311 K, MTT): 6.39 ± 0.34 µg/mL (≈ 31.9 µM); Cytotoxicity (proliferation reduction), MCF-7 [3, 9]: 26.54%; Cytotoxicity (proliferation reduction), MCF-7 [3, 10]: 20.83%; IC50 [3, 11]: 31.9 ± 1.69 µM; log Dow [6]: 2.80; desorbed concentration, Warm-I [7]: 0.59 mg/L; IC50 to L8824 ([5]; 72 h exposure, 291 K, MTT): 2.26 ± 0.43 µg/mL (≈ 11.3 µM); Cytotoxicity (proliferation reduction), L8824 [5, 9]: 33.24%; Cytotoxicity (proliferation reduction), L8824 [5, 10]: 27.15%; IC50 [5, 13]: 11.3 ± 2.12 µM

Source: article PMC9488007 (Environmental Science and Ecotechnology, 2020)
